{"source": "ChEMBL document CHEMBL4364350", "about": "“Use of a fluorescence assay to determine relative affinities of semisynthetic aminoglycosides to small RNAs representing bacterial and mitochondrial A sites” (Bioorg Med Chem, 2019)", "key": {"[1]": {"assay": "Binding affinity to 5'-fluorescein-tagged human mitochondrial ribosomal A site wt-duplex RNA incubated for 2 mins by fluorescence spectrophotometric analysis", "procedure,_shortened": "(§1)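 The 5'-fluorescein-labelled strand was set to 1 μM in binding buffer (10 mM HEPES pH 7.4, 150 mM NaCl, 3 mM Na2EDTA). The complementary strand was annealed at 95 °C for 1 min, then cooled slowly overnight. Aminoglycoside was added in 12–15 aliquots of 2 μL, each followed by 2 min incubation. Excitation 490 nm; 520 nm emission was volume-corrected. Fraction bound was fitted to a quadratic equation for apparent Kd, from three independent trials.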"}, "[2]": {"test_system": "Escherichia coli", "assay": "Potency index, ratio of paromomycin Kd to compound Kd for 5'-fluorescein-tagged Escherichia coli ribosomal A site wt-bac duplex RNA incubated for 2 mins by fluorescence spectrophotometric analysis"}, "[3]": {"assay": "Selectivity ratio of IC50 for anti-ribosomal activity against human-bacterial hybrid ribosome containing human mitochondrial ribosome A site harboring A1555G mutant 12s rRNA to IC50 for anti-ribosomal activity against bacterial 70S hybrid ribosomes"}, "[4]": {"test_system": "human mitochondrial ribosomal A site (wild type) RNA", "assay": "Selectivity ratio of Kd for 5'-fluorescein-tagged human mitochondrial ribosomal A site wt-duplex RNA to Kd for 5'-fluorescein-tagged Escherichia coli ribosomal A site wt-bac duplex RNA", "assay_type": "toxicity"}, "[5]": {"assay": "Binding affinity to 5'-fluorescein-tagged Escherichia coli ribosomal A site wt-bac duplex RNA incubated for 2 mins by fluorescence spectrophotometric analysis", "procedure,_shortened": "as §1"}, "[6]": {"assay": "Anti-ribosomal activity against human-bacterial hybrid ribosome containing human mitochondrial ribosome A site harboring wild type 12s rRNA assessed as inhibition of cell-free translation by dual luciferase reporter assay"}, "[7]": {"assay": "Binding affinity to 5'-fluorescein-tagged human mitochondrial ribosome A site mutant duplex RNA incubated for 2 mins by fluorescence spectrophotometry analysis", "procedure,_shortened": "as §1"}, "[8]": {"test_system": "Escherichia coli", "assay": "Antibacterial activity against Escherichia coli AG001 incubated for overnight by broth microdilution assay", "assay_type": "functional"}, "[9]": {"assay": "Selectivity ratio of IC50 for anti-ribosomal activity against human-bacterial hybrid ribosome containing human mitochondrial ribosome A site harboring wild type 12s rRNA to IC50 for anti-ribosomal activity against bacterial 70S hybrid ribosomes"}, "[10]": {"biological_target": "Bacterial 70S ribosome", "assay": "Anti-ribosomal activity against bacterial 70S hybrid ribosomes assessed as inhibition of cell-free translation incubated for 35 mins by dual luciferase reporter assay", "assay_type": "subcellular, Bacteria"}, "[11]": {"assay": "Anti-ribosomal activity against human-bacterial hybrid ribosome containing human mitochondrial ribosome A site harboring A1555G mutant 12s rRNA assessed as inhibition of cell-free translation by dual luciferase reporter assay"}, "[12]": {"test_system": "human mitochondrial ribosome A site (mutant) RNA", "assay": "Selectivity ratio of Kd for 5'-fluorescein-tagged human mitochondrial ribosome A site mutant duplex RNA to Kd for 5'-fluorescein-tagged Escherichia coli ribosomal A site wt-bac duplex RNA", "assay_type": "toxicity"}, "[13]": {"assay": "Binding affinity to 5'-fluorescein-tagged bacterial ribosomal A site 27-nucleotide hairpin RNA construct by fluorescence analysis", "design": "species or system Bacteria"}, "[14]": {"test_system": "Escherichia coli", "assay": "Binding affinity to 5'-fluorescein-tagged Escherichia coli ribosomal A site wt-bac duplex RNA assessed as conformational change in RNA by measuring decrease in fluorescence intensity incubated for 2 mins by fluorescence spectrophotometric analysis", "procedure,_shortened": "as §1"}}}
{"compound": "CCC[C@H]1[C@H](O)[C@@H](N)[C@@H](O[C@H]2[C@H](O[C@@H]3O[C@H](CO)[C@@H](O[C@H]4O[C@@H](CN)[C@@H](O)[C@H](O)[C@H]4N)[C@H]3O)[C@@H](O)[C@H](N)C[C@@H]2N)O[C@@H]1CO", "values": [{"measurement": "Kd", "setting": "[1]", "value": 26900, "unit": "nM"}, {"measurement": "Ratio", "setting": "[2]", "value": 2.5}, {"measurement": "Ratio IC50", "setting": "[3]", "value": 1730}, {"measurement": "selectivity ratio", "setting": "[4]", "value": 13400}, {"measurement": "Kd", "setting": "[5]", "value": 2, "unit": "nM"}, {"measurement": "IC50", "setting": "[6]", "value": 167, "unit": "µg/mL"}, {"measurement": "Kd", "setting": "[7]", "value": 5800, "unit": "nM"}, {"measurement": "MIC", "setting": "[8]", "value": 2, "unit": "µg/mL"}, {"measurement": "Ratio IC50", "setting": "[9]", "value": 5570}, {"measurement": "IC50", "setting": "[10]", "value": 46.7, "unit": "nM"}, {"measurement": "IC50", "setting": "[11]", "value": 51, "unit": "µg/mL"}, {"measurement": "selectivity ratio", "setting": "[12]", "value": 2900}]}
{"compound": "NC[C@@H]1O[C@H](O[C@H]2[C@@H](O)[C@H](O[C@@H]3[C@@H](O)[C@H](N)C[C@H](N)[C@H]3O[C@H]3O[C@H](CN)[C@@H](O)[C@H](O)[C@H]3N)O[C@@H]2CO)[C@H](N)[C@@H](O)[C@@H]1O", "note": "[FRAMYCETIN]", "values": [{"measurement": "Kd", "setting": "[1]", "value": 1100, "unit": "nM"}, {"measurement": "Ratio IC50", "setting": "[3]", "value": 20}, {"measurement": "selectivity ratio", "setting": "[4]", "value": 1100}, {"measurement": "Kd", "setting": "[5]", "value": 1, "unit": "nM"}, {"measurement": "Kd", "setting": "[7]", "value": 100, "unit": "nM"}, {"measurement": "Ratio IC50", "setting": "[9]", "value": 200}, {"measurement": "Kd", "setting": "[13]", "value": 5, "unit": "nM"}, {"measurement": "selectivity ratio", "setting": "[12]", "value": 100}, {"measurement": "inhibition", "setting": "[14]", "value": 20, "unit": "%"}]}
{"compound": "CCO[C@H]1[C@H](O)[C@@H](N)[C@@H](O[C@H]2[C@H](O[C@@H]3O[C@H](CO)[C@@H](O[C@H]4O[C@@H](CN)[C@@H](O)[C@H](O)[C@H]4N)[C@H]3O)[C@@H](O)[C@H](N)C[C@@H]2N)O[C@@H]1CO", "values": [{"measurement": "Kd", "setting": "[1]", "value": 12800, "unit": "nM"}, {"measurement": "Ratio IC50", "setting": "[3]", "value": 1500}, {"measurement": "selectivity ratio", "setting": "[4]", "value": 427}, {"measurement": "Kd", "setting": "[5]", "value": 30, "unit": "nM"}, {"measurement": "IC50", "setting": "[6]", "value": 97, "unit": "µg/mL"}, {"measurement": "Kd", "setting": "[7]", "value": 8600, "unit": "nM"}, {"measurement": "MIC", "setting": "[8]", "value": 16, "unit": "µg/mL"}, {"measurement": "Ratio IC50", "setting": "[9]", "value": 1210}, {"measurement": "IC50", "setting": "[10]", "value": 124, "unit": "nM"}, {"measurement": "IC50", "setting": "[11]", "value": 120, "unit": "µg/mL"}, {"measurement": "selectivity ratio", "setting": "[12]", "value": 287}]}
{"compound": "NC[C@@H]1O[C@H](O[C@H]2[C@@H](O)[C@H](O[C@@H]3[C@@H](O)[C@H](N)C[C@H](N)[C@H]3O[C@H]3O[C@H](CO)[C@@H](O)[C@H](O)[C@H]3N)O[C@@H]2CO)[C@H](N)[C@@H](O)[C@@H]1O", "note": "[PAROMOMYCIN]", "values": [{"measurement": "Kd", "setting": "[1]", "value": 6500, "unit": "nM"}, {"measurement": "Ratio IC50", "setting": "[3]", "value": 200}, {"measurement": "selectivity ratio", "setting": "[4]", "value": 1300}, {"measurement": "Kd", "setting": "[5]", "value": 5, "unit": "nM"}, {"measurement": "IC50", "setting": "[6]", "value": 51, "unit": "µg/mL"}, {"measurement": "Kd", "setting": "[7]", "value": 2800, "unit": "nM"}, {"measurement": "MIC", "setting": "[8]", "value": 4, "unit": "µg/mL"}, {"measurement": "Ratio IC50", "setting": "[9]", "value": 1700}, {"measurement": "IC50", "setting": "[11]", "value": 6, "unit": "µg/mL"}, {"measurement": "selectivity ratio", "setting": "[12]", "value": 560}]}
